For one test, the species on record is Sus scrofa. In words: Inhibition of porcine pancreatic lipase type 2 at 10 uM by FRET assay.
The subject of the next test is Bacteria. In words: Inhibition of bacterial lipoprotein lipase at 10 uM by FRET assay.
For test [1], the target named is T1, Diacylglycerol lipase-alpha (Homo sapiens, UniProt Q9Y4D2).
T1 sequence (Q9Y4D2 whole entry): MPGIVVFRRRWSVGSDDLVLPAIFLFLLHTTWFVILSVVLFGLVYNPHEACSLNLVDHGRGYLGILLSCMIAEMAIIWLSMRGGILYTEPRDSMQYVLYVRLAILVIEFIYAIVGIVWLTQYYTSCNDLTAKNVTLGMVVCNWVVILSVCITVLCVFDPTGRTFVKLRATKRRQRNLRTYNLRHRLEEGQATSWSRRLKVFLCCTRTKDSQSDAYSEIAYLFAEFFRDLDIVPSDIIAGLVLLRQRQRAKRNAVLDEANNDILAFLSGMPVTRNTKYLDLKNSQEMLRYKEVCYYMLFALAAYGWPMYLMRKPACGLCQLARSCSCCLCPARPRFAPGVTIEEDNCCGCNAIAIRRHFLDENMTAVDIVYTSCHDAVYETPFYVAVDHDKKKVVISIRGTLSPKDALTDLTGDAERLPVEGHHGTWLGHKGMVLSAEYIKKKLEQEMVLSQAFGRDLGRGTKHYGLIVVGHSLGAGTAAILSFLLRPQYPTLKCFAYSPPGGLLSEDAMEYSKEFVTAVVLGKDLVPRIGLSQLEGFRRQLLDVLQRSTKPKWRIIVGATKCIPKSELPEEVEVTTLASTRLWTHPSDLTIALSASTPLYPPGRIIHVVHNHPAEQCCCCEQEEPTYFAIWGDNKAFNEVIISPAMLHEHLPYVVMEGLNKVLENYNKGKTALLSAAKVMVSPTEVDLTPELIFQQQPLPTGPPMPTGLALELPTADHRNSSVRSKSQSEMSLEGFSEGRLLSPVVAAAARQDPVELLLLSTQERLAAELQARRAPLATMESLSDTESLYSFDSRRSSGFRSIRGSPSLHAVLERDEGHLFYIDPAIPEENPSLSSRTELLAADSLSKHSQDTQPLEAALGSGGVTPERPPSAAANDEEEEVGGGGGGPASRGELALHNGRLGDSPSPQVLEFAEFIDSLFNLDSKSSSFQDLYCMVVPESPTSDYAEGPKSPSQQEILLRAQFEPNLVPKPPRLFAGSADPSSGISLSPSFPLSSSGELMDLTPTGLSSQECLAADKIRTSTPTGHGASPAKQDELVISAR
In words: Inhibition of human DAGLalpha.

Test [2] has as its target T2, Diacylglycerol lipase-alpha (Homo sapiens) (UniProt Q9Y4D2).
T2 sequence (whole entry): T1 sequence (Q9Y4D2 whole entry)
In words: Inhibition of human DAGLalpha expressed in HEK293T cell membrane using [14C]SAG substrate at 10 uM using JZL184 pretreated protein in detergent free solution by […]. It is filed as cell-based. To be noted: HEK-293T.

Test [3] deals with T3, Monoglyceride lipase (Homo sapiens) (UniProt Q99685).
T3 sequence (whole entry): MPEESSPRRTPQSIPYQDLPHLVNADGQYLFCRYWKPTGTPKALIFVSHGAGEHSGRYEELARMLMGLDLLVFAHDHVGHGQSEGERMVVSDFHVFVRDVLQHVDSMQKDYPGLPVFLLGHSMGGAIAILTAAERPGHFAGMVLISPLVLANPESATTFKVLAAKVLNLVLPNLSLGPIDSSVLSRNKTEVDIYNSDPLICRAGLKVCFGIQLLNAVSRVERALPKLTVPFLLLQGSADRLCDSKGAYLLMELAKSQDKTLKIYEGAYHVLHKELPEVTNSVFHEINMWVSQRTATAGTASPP
Put plainly: Inhibition of human N-terminal histidine tagged full length MAGL expressed in Escherichia coli at 10 uM by coumarin ester substrate fluorescence assay.

Test [4] has as its target T2, Diacylglycerol lipase-alpha (Homo sapiens). Put plainly: Inhibition of human DAGLalpha expressed in HEK293T cell membrane using [14C]SAG substrate at 10 uM in detergent free solution by scintillation counting based radio-TLC assay. To be noted: HEK-293T.
Test [5] deals with T4, Fatty-acid amide hydrolase 1 (Rattus norvegicus) (UniProt P97612).
T4 sequence (whole entry): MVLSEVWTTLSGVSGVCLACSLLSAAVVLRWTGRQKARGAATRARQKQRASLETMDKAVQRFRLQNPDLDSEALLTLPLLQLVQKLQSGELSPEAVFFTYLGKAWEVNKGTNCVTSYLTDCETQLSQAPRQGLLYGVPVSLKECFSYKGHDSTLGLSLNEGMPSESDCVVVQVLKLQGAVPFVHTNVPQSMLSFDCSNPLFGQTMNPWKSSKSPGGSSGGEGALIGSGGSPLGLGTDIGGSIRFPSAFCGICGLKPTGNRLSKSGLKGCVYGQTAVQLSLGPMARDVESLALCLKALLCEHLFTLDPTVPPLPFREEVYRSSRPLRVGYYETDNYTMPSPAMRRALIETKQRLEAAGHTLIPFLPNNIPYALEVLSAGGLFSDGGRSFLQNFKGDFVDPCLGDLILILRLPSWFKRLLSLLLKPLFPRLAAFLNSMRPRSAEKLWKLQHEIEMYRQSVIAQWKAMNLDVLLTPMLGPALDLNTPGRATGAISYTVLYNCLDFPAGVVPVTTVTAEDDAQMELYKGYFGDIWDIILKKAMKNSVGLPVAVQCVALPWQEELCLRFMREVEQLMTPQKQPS
Put plainly: Inhibition of rat histidine tagged FAAH expressed in Escherichia coli at 10 uM by coumarin ester substrate fluorescence assay.

Test [6] has as its target T2, Diacylglycerol lipase-alpha (Homo sapiens). Put plainly: Inhibition of human DAGLalpha expressed in HEK293T cell membrane using [14C]SAG substrate at 10 uM in detergent free solution by […]. It is filed as cell-based. The following applies: HEK-293T.
For test [7], the target named is T5, Fatty-acid amide hydrolase 1 (Rattus norvegicus, UniProt P97612).
T5 sequence (P97612 whole entry): T4 sequence (whole entry)
In words: Inhibition of rat histidine tagged FAAH expressed in Escherichia coli by coumarin ester substrate fluorescence assay.

Test [8] has as its target T6, Diacylglycerol lipase-alpha (Mus musculus) (UniProt Q6WQJ1).
T6 sequence (whole entry): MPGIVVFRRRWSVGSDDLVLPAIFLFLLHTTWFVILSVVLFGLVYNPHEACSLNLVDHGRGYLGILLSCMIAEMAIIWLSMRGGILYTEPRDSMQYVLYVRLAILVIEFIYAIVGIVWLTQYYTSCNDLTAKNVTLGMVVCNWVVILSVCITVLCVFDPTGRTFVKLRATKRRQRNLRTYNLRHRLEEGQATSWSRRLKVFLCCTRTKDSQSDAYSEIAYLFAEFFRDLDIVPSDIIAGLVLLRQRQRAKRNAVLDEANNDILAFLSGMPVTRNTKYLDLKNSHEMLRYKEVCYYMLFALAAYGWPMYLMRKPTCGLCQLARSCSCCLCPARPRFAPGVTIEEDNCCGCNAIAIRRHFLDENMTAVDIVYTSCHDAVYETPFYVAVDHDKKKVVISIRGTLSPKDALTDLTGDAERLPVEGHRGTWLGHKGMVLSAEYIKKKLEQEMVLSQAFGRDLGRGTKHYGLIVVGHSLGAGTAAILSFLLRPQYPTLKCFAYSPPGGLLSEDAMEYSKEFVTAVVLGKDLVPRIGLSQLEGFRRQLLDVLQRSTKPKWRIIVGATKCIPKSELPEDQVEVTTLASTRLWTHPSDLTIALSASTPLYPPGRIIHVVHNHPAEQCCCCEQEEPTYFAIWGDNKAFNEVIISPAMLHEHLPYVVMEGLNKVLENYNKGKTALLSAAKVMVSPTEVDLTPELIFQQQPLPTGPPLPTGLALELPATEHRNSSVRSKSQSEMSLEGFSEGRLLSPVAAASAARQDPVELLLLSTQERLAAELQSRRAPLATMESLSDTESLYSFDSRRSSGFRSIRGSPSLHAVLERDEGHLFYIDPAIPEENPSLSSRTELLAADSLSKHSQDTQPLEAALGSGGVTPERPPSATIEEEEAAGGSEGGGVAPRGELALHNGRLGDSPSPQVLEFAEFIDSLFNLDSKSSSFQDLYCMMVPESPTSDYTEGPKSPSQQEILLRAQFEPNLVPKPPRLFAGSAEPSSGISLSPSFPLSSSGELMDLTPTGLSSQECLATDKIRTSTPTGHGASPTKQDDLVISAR
In words: Inhibition of mouse DAGLalpha expressed in HEK293T cell membrane using [14C]SAG substrate at 10 nM by scintillation counting based radio-TLC assay. It is filed as cell membranes. The following applies: HEK-293T.

Test [9] addresses T6, Diacylglycerol lipase-alpha (Mus musculus). Put plainly: Inhibition of mouse DAGLalpha expressed in HEK293T cell membrane using [14C]SAG substrate at 10000 nM by scintillation counting based radio-TLC assay. The following applies: HEK-293T. The format is cell membranes.
Test [10] concerns the target T2, Diacylglycerol lipase-alpha (Homo sapiens). In words: Inhibition of human DAGLalpha expressed in HEK293T cell membrane using [14C]SAG substrate at 10 uM in detergent free solution using JZL184 pretreated protein by scintillation counting based radio-TLC assay. It is filed as cell membranes. To be noted: HEK-293T. A digest of the protocol:
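Same hDAGLα radio-TLC as above: Tris/CaCl2 pH 7.4, 15 min inhibitor preincubation at 37 °C, 20 μM [14C]SAG for 20 min at 37 °C, TLC with phosphorimaging, activity as (2-AG+AA)/total label.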

The target is the same in test [11]. Put plainly: Inhibition of human DAGLalpha expressed in HEK293T cell membrane using [14C]SAG substrate at 10 uM in presence of 0.05% Triton X-100 by scintillation counting based radio-TLC assay. To be noted: HEK-293T. The format is cell membranes. An outline of the steps:
(§1)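 Sonicated HEK293T protein (100 μg) in 50 mM Tris pH 7.4 with 10 mM CaCl2. Inhibitor in DMSO (10% DMSO standard) preincubated 15 min at 37 °C. [14C]SAG was added to 20 μM final for 20 min at 37 °C, with Triton X-100 where the line states it. Quenched with 2:1 CHCl3/MeOH. Silica TLC in CHCl3/MeOH/NH4OH 86:14:0.75, then 12 h phosphorimaging. Activity = (2-AG+AA)/(2-AG+AA+SAG). Background-subtracted; n=1–2.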

For test [12] the target is unchanged. In words: Inhibition of human DAGLalpha expressed in HEK293T cell membrane using [14C]SAG substrate at 10 uM in presence of 0.015% Triton X-100 by scintillation counting based radio-TLC assay. The following applies: HEK-293T. The format is cell membranes. An outline of the steps: as §1
The target is the same in test [13]. In words: Inhibition of human DAGLalpha expressed in HEK293T cell membrane using [14C]SAG substrate at 10 uM in presence of 0.05% Triton X-100 by […]. The format is cell-based. The following applies: HEK-293T.
In test [14] the target is T4, Fatty-acid amide hydrolase 1 (Rattus norvegicus). Put plainly: Inhibition of rat histidine tagged FAAH expressed in Escherichia coli at 1 uM by coumarin ester substrate fluorescence assay.
The target in test [15] is T3, Monoglyceride lipase (Homo sapiens). Put plainly: Inhibition of human N-terminal histidine tagged full length MAGL expressed in Escherichia coli at 100 nM by coumarin ester substrate fluorescence assay.

This is an account of results in ChEMBL document CHEMBL2169869, “Assay and inhibition of diacylglycerol lipase activity” (Bioorg Med Chem Lett, 2012).

The source made the active and inactive calls. The calls are words filed in the database; no cut-off is given here.

On to `O=C(NCCCCCCNC(=O)ON=C1CCCCC1)ON=C1CCCCC1`, for which the inhibition in the test listed under Sus scrofa was 78%; with Bacteria it was < 0%; in [2] it was 40%; in test [3], 22%; in [4], 30%; in [5], 95%. In test [6], this compound showed an inhibition of 70%. Moreover, the half-inhibitory concentration (IC50) was 65000 nM in test [1] and 2240 nM in test [7].
With `NC(=O)c1cccc(-c2cccc(OC(=O)NC3CCCCC3)c2)c1`, the inhibition in the test listed under Sus scrofa is 68%; with Bacteria, 21%; in test [9] it was < 0%; in test [2], 7%; in test [3], 18%; in test [6], 22%. In addition, the inhibition result in [8] and in [4] was “inactive” in each case.
Turning to `O=C(N[C@H]1COC1=O)OCc1ccccc1`, the inhibition in the test filed under Sus scrofa is < 0%; in the test with Bacteria, < 0%; in test [2], 7%; in test [3], 13%; in [5] it was 10%; in [10], < 0%. This compound also registered an inhibition in [6] of 17%. The inhibition result in [8] and in test [4] was “inactive” throughout.
For the compound `O=C(Oc1ccc([N+](=O)[O-])cc1)N1CCN(Cc2cccc(Oc3ccccc3)c2)CC1`, the inhibition in the test listed under Sus scrofa is 43%; in the test on Bacteria it was < 0%; in test [9] it was 10%; in [2], 55%; in test [6], 84%. In addition, the inhibition entry in test [8] and in test [4] was “inactive” throughout.
`CCCCCCCCCCCCCC1CC(=O)O1` (racemic): the inhibition in the test filed under Sus scrofa was 38%; in the test with Bacteria it was < 0%; in test [11], 25%; in test [9], < 0%; in test [12], 45%; in test [3], 4%. Further, the inhibition came to 10% in test [5], 14% in test [6] and 72% in test [13].
Take `CCCCCCC[C@@H]1OC(=O)[C@H]1CCCCCC` (racemic): the inhibition in the test listed under Sus scrofa turned out to be 96%; with Bacteria, 67%; in test [2], 69%; in test [12], 37%; in test [3], 55%; in [5] it was 79%.
In the case of `CCCCCCC[C@H]1OC(=O)[C@H]1CCCCCC` (racemic), the inhibition was found to be 94% in the test listed under Sus scrofa; 13% in test [14]; 33% in the test with Bacteria; 66% in test [15]; 65% in [2]; 25% in test [12]. Also, the inhibition was 100% in [3] and 94% in test [5].
With `O=S(=O)(F)Cc1ccccc1` [PHENYLMETHYLSULFONYLFLUORIDE], the inhibition result in test [8] was “inactive”. Also, the inhibition with Bacteria was < 0%. This compound registered a 50% inhibitory concentration (IC50) in [7] of 833 nM.

Broadly, the inhibition is the drop in the measured response relative to a control, in per cent. By IC50 is commonly meant the concentration needed to halve the response being measured. Higher therefore signals lower potency.
